Screens from PubChem.
An excerpt weighted towards active compounds, which were near 1.6% of everything screened.
HKDC1 inhibitor – blocks human hexokinase HKDC1 activity. recombinant HKDC1, G6PDH/diaphorase resazurin coupled fluorescence. inhibition, % at 20 µM. 340,000 compounds, 0.16% hits. AID 493160;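 active = inhibition above about 35% when tested at 20 µM, limit read from the data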;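 also: plate controls were DMSO wells with enzyme for no effect and DMSO wells lacking enzyme for full effect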
Target sequence (Q2TB90 whole entry, looked up): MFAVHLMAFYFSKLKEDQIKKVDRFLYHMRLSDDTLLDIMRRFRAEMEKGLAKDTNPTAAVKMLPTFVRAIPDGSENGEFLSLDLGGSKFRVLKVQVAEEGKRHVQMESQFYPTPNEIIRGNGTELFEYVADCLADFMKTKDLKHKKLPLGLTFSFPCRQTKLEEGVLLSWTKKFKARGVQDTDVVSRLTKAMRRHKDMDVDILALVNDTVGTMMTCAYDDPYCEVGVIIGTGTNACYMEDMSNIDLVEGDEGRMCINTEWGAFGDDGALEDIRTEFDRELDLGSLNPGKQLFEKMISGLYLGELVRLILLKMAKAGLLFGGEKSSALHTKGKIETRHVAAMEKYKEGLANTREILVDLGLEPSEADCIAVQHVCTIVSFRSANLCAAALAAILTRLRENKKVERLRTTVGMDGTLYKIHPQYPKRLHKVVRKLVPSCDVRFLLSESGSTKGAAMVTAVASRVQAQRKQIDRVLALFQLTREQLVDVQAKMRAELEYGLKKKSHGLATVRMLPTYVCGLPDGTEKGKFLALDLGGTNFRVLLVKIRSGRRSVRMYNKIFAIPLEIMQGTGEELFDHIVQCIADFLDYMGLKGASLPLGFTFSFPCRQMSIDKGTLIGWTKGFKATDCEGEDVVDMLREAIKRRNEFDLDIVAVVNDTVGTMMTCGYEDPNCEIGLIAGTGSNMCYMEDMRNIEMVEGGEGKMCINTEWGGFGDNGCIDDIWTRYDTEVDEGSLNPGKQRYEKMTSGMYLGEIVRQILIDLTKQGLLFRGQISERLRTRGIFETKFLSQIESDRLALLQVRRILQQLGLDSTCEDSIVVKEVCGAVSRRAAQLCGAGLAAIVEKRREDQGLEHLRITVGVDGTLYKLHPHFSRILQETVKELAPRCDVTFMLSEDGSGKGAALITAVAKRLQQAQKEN
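Assay system – recombinant HKDC1 (HK5) hexokinase enzyme, produced in-house · Input – HKDC1 at 5 µg/mL · Reagent – glucose plus 1 mM ATP as hexokinase substrates · Timing – 90 min reaction incubation at room temperature, dark · Measured by – G6PDH/diaphorase-coupled fluorescence, 1 mM NADP, 100 µM resazurin, 525/613 nm · Benchmarks – DMSO-enzyme wells negative, buffer-substituted wells positive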
PKA-R2B activ – activates the human PKA-R2B holoenzyme complex. PKA-R2B holoenzyme dissociation, Cy5-IP20 fluorescence polarization; R2B truncated from residue 108, S112A mutant; 0% DMSO only, 100% 113 µM cGMP. activation, % at 11.4 µM. 340,000 compounds, 0.079% hits. AID 504700;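 active = activation above a cutoff set at the mean over all compounds plus 3 SD, cut at about 18% in these data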;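 also: higher means more holoenzyme dissociation and a rise in polarization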
ATG4B inhibitor – blocks human ATG4B protease cleavage of LC3 substrate; 340,000 compounds, 0.51% hits; AID 504462; inhibition, % at 8.33 µM; ATG4B cleavage of LC3-PLA2, NBD-HPC fluorescence, 1 h; in the data active = inhibition above about 40%
PfG6PD inh – PfG6PD (Plasmodium falciparum) enzyme inhibition; AID 504690; 350,000 compounds, 0.78% hits; inhibition, % at 20 µM; PfGluPho enzyme, NADPH resazurin-diaphorase fluorescence;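 active = inhibition reaching at least a set limit at 20 µM in the primary screen, cut at about 59% in these data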;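 also: 0% = DMSO wells with substrate and 100% = DMSO wells lacking glucose-6-phosphate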
PKA-R1A activ – PKA-R1A complex activation | P00514+P68181 | PKA-R1A dissociation, Cy5-IP20 fluorescence polarization; scaled: DMSO 0%, 113 µM cGMP 100% | activation, % at 11.4 µM | 340,000 compounds, 0.083% hits;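 active = percent activation above the mean of all tested compounds plus 3 SD, cut at about 19% in these data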;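 also: higher means more PKAc released from R1A so a rise in polarization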
T cell HTS – modulates CD8 T cell binding to vesicles | 2C CD8+ T cell-vesicle binding, flow cytometry; stronger effect = lower value | response (vesicle binding), % at 7 µM | 330,000 compounds, 0.068% hits;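 active = response, share of CD8 T cells binding vesicles, and their 90th percentile fluorescence all below set limits, cut at about 80% in these data, passing the limit was not always enough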;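 also: values below 100% mean blocked vesicle binding to the CD8+ T cells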
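Material: murine 2C transgenic CD8+ T lymphocytes / Also added: QL9-peptide-loaded Drosophila micro-vesicles bearing Ld, ICAM-1 and B7-1 / Schedule: binding step 1.5 h, 37 °C, antibody labelling 20 min, ice / Signal: flow cytometry, PE anti-B7-1 (FL2) versus Alexa647 anti-CD8 (FL8), PFA-fixed / Evaluation: percent CD8+ FL2 mean versus row control / Benchmarks: naked versus QL9-loaded vesicles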
PfG6PD confirm – PfG6PD inhibition, single-dose confirmed | recombinant PfGluPho, NADPH-diaphorase-resazurin fluorescence | inhibition, % at 20 µM | shares compounds with PfG6PD inh | 2,400 compounds, 34% hits;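 active = inhibition of at least 50% at 20 µM in any single replicate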;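 also: 0% = DMSO with substrate and 100% = DMSO lacking glucose-6-phosphate substrate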
Diaphorase 10uM – inhibits diaphorase or oxidizes, flagging false PfG6PD hits; inhibition, % at 20 µM; shares compounds with PfG6PD inh; diaphorase-coupled resazurin reduction, fluorescence, NADPH 10 uM; 820 compounds, 39% hits; AID 504862;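 active = average inhibition reaching 50% or more with the compound at 20 µM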;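 also: resorufin red fluorescence formed as diaphorase reduces resazurin using NADPH; 0% = DMSO with enzyme and 100% = DMSO without enzyme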
Diaphorase 30uM – diaphorase inhibition or oxidation at 30 uM NADPH | shares compounds with PfG6PD inh | Diaphorase/resazurin coupled assay, resorufin fluorescence | inhibition, % at 20 µM | 820 compounds, 29% hits | AID 504863;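 active = inhibition averaging 50% or more, tested at 20 µM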;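 also: 0% = DMSO with enzyme and 100% = DMSO wells lacking diaphorase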
Active calls of the source: *.

Screening CCCC(c1nnnn1CC(=O)OCC)N(Cc1cc2ccc(C)cc2[nH]c1=O)C1CCCC1 (stereo not drawn) returned HKDC1 inhibitor -5, PKA-R2B activ -3, ATG4B inhibitor 2, PfG6PD inh -9, PKA-R1A activ 2 and T cell HTS 154.
Screening COc1ccc2nc3n(c(=O)c2c1)-c1ccc(Cl)cc1C(=O)NC3Cc1ccc(O)cc1 (stereo not drawn) returned HKDC1 inhibitor 1, PKA-R2B activ -3, PfG6PD inh -10 and PKA-R1A activ -8.
For COC1=C(N)C(=O)c2nc(C)ccc2C1=O the results were HKDC1 inhibitor 32, PKA-R2B activ 11, ATG4B inhibitor 28, PfG6PD inh 109*, PKA-R1A activ 2, PfG6PD confirm 93*, Diaphorase 10uM 49 and Diaphorase 30uM 57*.
CCOc1ccc(C(=O)COC(=O)c2nn(CC)c(=O)c3ccccc23)cc1 was read as HKDC1 inhibitor -1, PKA-R2B activ -5, ATG4B inhibitor -35, PfG6PD inh 0, PKA-R1A activ -7 and T cell HTS 332.
`CC/C(=N\Nc1ccc([N+](=O)[O-])cc1)c1ccccc1` gave HKDC1 inhibitor -6, PKA-R2B activ -7, ATG4B inhibitor 1, PfG6PD inh 74*, PKA-R1A activ 11, T cell HTS 208 and PfG6PD confirm -15.
Screening O=C1CSC(=S)N1N=Cc1ccc(Cl)s1 returned HKDC1 inhibitor -35, PKA-R2B activ -14, ATG4B inhibitor 11, PfG6PD inh -2 and PKA-R1A activ 4.
`Cc1c(C(=O)Nc2cccc([N+](=O)[O-])c2)cnn1-c1ccccc1` gave HKDC1 inhibitor -1, PKA-R2B activ -6, ATG4B inhibitor 0, PfG6PD inh 74*, PKA-R1A activ 0, T cell HTS 116 and PfG6PD confirm 27.
CC(=O)C(Sc1nn(C)c(=S)s1)C(=O)Nc1ccccc1 (stereo not drawn) was read as HKDC1 inhibitor 5, PKA-R2B activ -10, ATG4B inhibitor 15, PfG6PD inh 61*, PKA-R1A activ -2, T cell HTS 233 and PfG6PD confirm -32.
CCOCCCn1c(=N)c(C(N)=S)cc2c(=O)n3cccc(C)c3nc21 was read as HKDC1 inhibitor 2, PKA-R2B activ -3, ATG4B inhibitor -8, PfG6PD inh 64*, PKA-R1A activ -8, T cell HTS 294 and PfG6PD confirm 8.
Screening CCN(CC(=O)Nc1c(F)cccc1F)C(=O)c1cnccn1 returned HKDC1 inhibitor 1, PKA-R2B activ -7, ATG4B inhibitor -8, PfG6PD inh -2, PKA-R1A activ -3 and T cell HTS 286.
Screening O=C(c1sc2cc(F)ccc2c1Cl)N1CCN(c2cccc(Cl)c2)CC1 returned HKDC1 inhibitor -12, PKA-R2B activ -8, ATG4B inhibitor -10, PfG6PD inh 9, PKA-R1A activ -9 and T cell HTS 206.
Screening Cc1ccc(OS(=O)(=O)c2c(C)nn(C)c2Cl)c(C)c1 returned HKDC1 inhibitor -1, PKA-R2B activ -8, ATG4B inhibitor -9, PfG6PD inh 75*, PKA-R1A activ -10, T cell HTS 208 and PfG6PD confirm 34.
`COc1cc(NC(=O)CN2C(=O)C(=O)N(CC(C)C)C2=O)cc(OC)c1` gave HKDC1 inhibitor 1, PKA-R2B activ -1, ATG4B inhibitor 0, PfG6PD inh -21 and PKA-R1A activ -1.
Screening CC(C)c1ccc(NC2CCCN(C(=O)CSc3nncn3C)C2)cc1 (stereo not drawn) returned HKDC1 inhibitor 1, PKA-R2B activ -6, ATG4B inhibitor 26, PfG6PD inh 9, PKA-R1A activ -8 and T cell HTS 294.
Screening CCc1sc(C(=O)N(CCOC)c2c(N)n(Cc3ccccc3)c(=O)[nH]c2=O)cc1C returned PKA-R2B activ -2, PfG6PD inh 4 and PKA-R1A activ 10.
Cc1nn(-c2ccccc2)c(Cl)c1/C=N/Nc1nc2ccccc2n1C was read as HKDC1 inhibitor -8, PKA-R2B activ -5, ATG4B inhibitor 4, PfG6PD inh 102*, PKA-R1A activ 6, T cell HTS 115, PfG6PD confirm 47*, Diaphorase 10uM 37 and Diaphorase 30uM 38.
Screening CN(C)c1ccc2nc3ccc(=O)cc-3sc2c1 returned PKA-R2B activ -15, PfG6PD inh 78*, PKA-R1A activ -10, PfG6PD confirm 49*, Diaphorase 10uM 24 and Diaphorase 30uM 28.
Cc1ccc(Cc2c(-c3ccc(F)cc3)nc3ccc(Cl)cn23)cc1 was read as PKA-R2B activ -9, PfG6PD inh 62*, PKA-R1A activ -12 and PfG6PD confirm -18.
Screening COCCNS(=O)(=O)c1ccc(Cl)c(C(=O)NC2CCN(Cc3ccccc3)CC2)c1 returned HKDC1 inhibitor -3, PKA-R2B activ -4, ATG4B inhibitor 5, PfG6PD inh -6, PKA-R1A activ -4 and T cell HTS 316.
Cc1cccc(C(=O)Nc2sc3c(c2C(=O)O)CCC3)c1 was read as HKDC1 inhibitor 3, PKA-R2B activ 10, ATG4B inhibitor 3, PfG6PD inh 60*, PKA-R1A activ -12, T cell HTS 34 and PfG6PD confirm 18.
`CN(C)c1ccc(/C=C/c2ccc3ccccc3[n+]2C)cc1` gave HKDC1 inhibitor -1, PKA-R2B activ -1, ATG4B inhibitor 5, PfG6PD inh 28, PKA-R1A activ 1 and T cell HTS 399.
For C=CC[C@@H](CC(=O)NCCO)C(=O)N[C@@H](COC(=O)[C@@H](CC=C)CC(=O)OC(C)(C)C)Cc1c[nH]c2ccccc12 the results were HKDC1 inhibitor 0, PKA-R2B activ -22, ATG4B inhibitor -13, PfG6PD inh 11, PKA-R1A activ -14 and T cell HTS 291.
Screening COc1ccc(C)cc1NS(=O)(=O)c1ccc2c(c1)CCN2C(C)=O returned HKDC1 inhibitor 3, PKA-R2B activ 0, ATG4B inhibitor -8, PfG6PD inh -8, PKA-R1A activ -3 and T cell HTS 178.
